Data taken from ChEMBL document CHEMBL5385869, “Novel 4-aminoquinolines: Synthesis, inhibition of the Mycobacterium tuberculosis enoyl-acyl carrier protein reductase, antitubercular activity, SAR, and preclinical evaluation” (Eur J Med Chem, 2023).
≈ marks a conversion by molar mass, not a printed value.

Columns and labels:
[1] = test system: Mycobacterium tuberculosis; experiment: Antibacterial activity against pan-sensitive Mycobacterium tuberculosis H37Rv ATCC 27294 measured after 7 days by resazurin dye based assay; assay type: functional; settings: H37Rv ATCC 27294, 168 h, time 7 day
Procedure, shortened: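 Resazurin reduction microplate assay (REMA) in Middlebrook 7H9 broth with 10% ADC and 5% DMSO. Compounds come from 2 mg/mL DMSO stocks and are 2-fold serially diluted, top concentration 0.08–40 μg/mL depending on solubility. MIC is the lowest concentration preventing the blue-to-pink colour change. Three independent experiments; the reported value is the modal or the highest value.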

[2] = target: T1, Enoyl-[acyl-carrier-protein] reductase [NADH] (Mycobacterium tuberculosis, UniProt P9WGR1); experiment: Inhibition of Mycobacterium tuberculosis InhA-catalysed chemical reaction in presence of NADH measured for 1 min by UV/Visible spectrophotometry
T1 sequence (P9WGR1 whole entry): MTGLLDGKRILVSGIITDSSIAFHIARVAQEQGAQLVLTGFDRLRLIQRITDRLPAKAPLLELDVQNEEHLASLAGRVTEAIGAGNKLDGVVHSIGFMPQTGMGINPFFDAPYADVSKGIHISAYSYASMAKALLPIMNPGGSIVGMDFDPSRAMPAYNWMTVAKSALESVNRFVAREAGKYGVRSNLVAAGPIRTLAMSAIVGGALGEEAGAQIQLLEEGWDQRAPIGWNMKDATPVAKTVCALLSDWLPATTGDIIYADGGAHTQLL
Procedure, shortened: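 Recombinant MtInhA reaction at 25 °C in 100 mM Pipes pH 7.0, started by adding 2.2 μM enzyme and followed for 1 min. Substrate is DD-CoA, made from 2-trans-dodecenoic acid and CoA.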

SMILES | MIC [1] | IC50 [2]
CCOC(=O)c1ccc2nc(C)cc(Nc3ccc(CC)cc3)c2c1 | 29.9 µM (≈ 10 µg/mL) | 41.3 µM
CCOC(=O)c1ccc2nc(C)cc(Nc3ccc(N4CCC(C)CC4)cc3)c2c1 | 6.2 µM (≈ 2.5 µg/mL) | 10.9 µM
CCOC(=O)c1ccc2nc(C)cc(Nc3ccc(C(=O)N4CCCC4)cc3)c2c1 | > 49.6 µM | 44.5 µM
Cc1cc(Nc2ccc(N3CCCCC3)cc2)c2cc(N(C)C)ccc2n1 | 6.9 µM (≈ 2.49 µg/mL) | 20 µM
CCCc1ccc(Nc2cc(C)nc3ccc(C(=O)OCC)cc23)cc1 | 14.3 µM (≈ 4.98 µg/mL) | 19.6 µM
CCOC(=O)c1ccc2nc(C)cc(Nc3ccc(N4CCOCC4)cc3)c2c1 | 51.1 µM (≈ 20 µg/mL) | 19.5 µM
CCOC(=O)c1ccc2nc(C)cc(Nc3ccc(-n4cccn4)cc3)c2c1 | > 6.7 µM | 8 µM
Cc1cc(Nc2ccc(N3CCCCC3)cc2)c2cc(C#N)ccc2n1 | 14.6 µM (≈ 5 µg/mL) | 19.6 µM
Cc1cc(Nc2ccc(N3CCCCC3)cc2)c2cc(F)ccc2n1 | 14.9 µM (≈ 5 µg/mL) | 38.3 µM
CCOC(=O)c1ccc2nc(C)cc(Nc3ccc(N4CCN(Cc5ccccc5)CC4)cc3)c2c1 | 10.4 µM (≈ 5 µg/mL) | 26.2 µM
CCOC(=O)c1ccc2nc(C)cc(Nc3ccc(N4CCCC4)cc3)c2c1 | 13.3 µM (≈ 4.99 µg/mL) | 21.7 µM
Cc1cc(Nc2ccc(N3CCC(c4ccccc4)CC3)cc2)c2cc(Br)ccc2n1 | 1.33 µM (≈ 0.628 µg/mL) | > 50 µM
CCc1cc(Nc2ccc(N3CCCCC3)cc2)c2cc(Cl)ccc2n1 | 1.7 µM (≈ 0.622 µg/mL) | 2.9 µM
CCOC(=O)c1ccc2nc(C)cc(Nc3ccc(N4CCSCC4)cc3)c2c1 | > 12.3 µM | > 50 µM
CCc1cc(Nc2ccc(N3CCCCC3)cc2)c2cc(Br)ccc2n1 | 0.75 µM (≈ 0.308 µg/mL) | 1.54 µM
CCCCc1ccc(Nc2cc(C)nc3ccc(C(=O)OCC)cc23)cc1 | 6.9 µM (≈ 2.5 µg/mL) | 11.2 µM
Cc1cc(Nc2ccc(N3CCCCC3)cc2)c2cc(C(C)C)ccc2n1 | 6.9 µM (≈ 2.48 µg/mL) | 8.2 µM
Cc1cc(Nc2ccc(-n3cccn3)cc2)c2cc(Br)ccc2n1 | 3.3 µM (≈ 1.25 µg/mL) | 4.85 µM
CO[C@H]1/C=C/O[C@@]2(C)Oc3c(C)c(O)c4c(O)c(c(/C=N/N5CCN(C)CC5)c(O)c4c3C2=O)NC(=O)/C(C)=C\C=C\[C@H](C)[C@H](O)[C@@H](C)[C@@H](O)[C@@H](C)[C@H](OC(C)=O)[C@@H]1C [RIFAMPIN] | 0.05 µM (≈ 0.0411 µg/mL) | 
Cc1ccc2nc(C)cc(Nc3ccc(N4CCCCC4)cc3)c2c1 | 7.5 µM (≈ 2.49 µg/mL) | 17.2 µM
COc1ccc2nc(C)cc(Nc3ccc(N4CCCCC4)cc3)c2c1 | 3.6 µM (≈ 1.25 µg/mL) | 4.7 µM
CCOC(=O)c1ccc2nc(C)cc(Nc3ccc(CN4CCCCC4)cc3)c2c1 | 49.6 µM (≈ 20 µg/mL) | > 50 µM
CCOC(=O)c1ccc2nc(C)cc(Nc3ccc(-n4cnc5ccccc54)cc3)c2c1 | > 47.3 µM | 42.1 µM
CCOc1ccc2nc(C)cc(Nc3ccc(N4CCCCC4)cc3)c2c1 | 6.9 µM (≈ 2.49 µg/mL) | 9.5 µM
Cc1cc(Nc2ccc(N3CCCCC3)cc2)c2cc([N+](=O)[O-])ccc2n1 | 6.9 µM (≈ 2.5 µg/mL) | 18.6 µM
Cc1cc(Nc2ccc(N3CCCC3CO)cc2)c2cc(Br)ccc2n1 (stereo unspecified) | 12.1 µM (≈ 4.99 µg/mL) | > 50 µM
